Only some compounds are listed: those with a hit (about 4.5% of all), similar ones and a draw of the others.
RGS4 act: RGS4 potentiation or activation; HEK293 M3R/inducible RGS4, carbachol calcium flux Fluo4; active compounds read low; B-score at 10 µM; 310,000 compounds, 0.92% hits; AID 463111;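 active = B-score of the integrated calcium signal more than 4 SD below the library mean, with starting fluorescence not abnormally high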;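 note: negative B-score means reduced calcium response which marks RGS4 activation or potentiation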
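test system = M3R-expressing HEK293 line, RGS4 induced by doxycycline | probe or stimulus = carbachol at ECmax as muscarinic agonist stimulus | timing = dye loading 30 min 37 °C, buffer rest 30 min RT | signal = calcium dye Fluo4 fluorescence | evaluation = B score from integrated fluorescence ratio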
MrgX1 PAM: human MrgX1 positive allosteric modulation, primary screen. MrgX1-HEK293, Fluo-4 calcium flux, FDSS; active compounds read high. AID 588675. 310,000 compounds, 0.63% hits. B-score at 10 µM;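 active = plate-corrected calcium response at least 3 library SD above typical, normal starting fluorescence, not activating the receptor alone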;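 note: compound read alongside a low EC10 to EC30 dose of BAM8-22 agonist; peak minus trough fluorescence over baseline measured at the second addition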
Target sequence (Q96LB2 whole entry, looked up): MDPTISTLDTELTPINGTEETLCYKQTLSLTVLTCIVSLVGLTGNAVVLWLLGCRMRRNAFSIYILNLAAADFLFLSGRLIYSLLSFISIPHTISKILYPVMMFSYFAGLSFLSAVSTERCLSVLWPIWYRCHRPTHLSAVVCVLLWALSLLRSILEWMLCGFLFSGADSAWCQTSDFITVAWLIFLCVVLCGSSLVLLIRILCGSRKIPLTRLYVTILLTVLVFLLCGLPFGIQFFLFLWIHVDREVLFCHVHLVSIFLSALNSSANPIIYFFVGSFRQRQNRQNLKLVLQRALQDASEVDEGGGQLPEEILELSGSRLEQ
MrgX1 antagonist: blocks BAM8-22 activation of human MrgX1 receptor | Q96LB2 | MRGX1-HEK293 calcium flux, Fluo-4, BAM8-22 antagonism; active compounds read low | B-score at 10 µM | 310,000 compounds, 1.3% hits | AID 588676;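 active = calcium-response B-score plate-corrected more than 3 library SD below zero, starting fluorescence within 5 deviations, no agonist response on first addition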;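 note: peak minus trough fluorescence over baseline after final BAM8-22 challenge near maximal dose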
RGS4 block: human RGS4 inhibition | HEK293 M3R/RGS4 inducible, Fluo-4 calcium flux; active compounds read high; triggered by carbachol at its EC20 | B-score at 10 µM | 310,000 compounds, 0.45% hits;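 active = B-score, a plate-corrected calcium signal, over three deviations above library mean, with baseline fluorescence within five deviations of library mean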;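 note: RGS4 expression induced by doxycycline in cells with stable M3 receptor; B-score is computed from the integrated fluorescence ratio over baseline after carbachol; higher B-score means a larger calcium signal and so more RGS4 inhibition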
MrgX1 ag: activates human MrgX1 receptor signaling; 310,000 compounds, 0.44% hits; B-score at 10 µM; AID 588627; Q96LB2; MrgX1-HEK293 cells, Fluo-4 calcium fluorescence, agonist mode; active compounds read high;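 active = calcium response B-score plate-corrected fluorescence ratio at least 3 library SD, with starting fluorescence B-score inside 5 SD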
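Test system: HEK293 cells stably expressing human MrgX1 receptor; Input: fifteen thousand cells per well; Dosing: compound delivered in addition one of three; Schedule: overnight seeding, then 1 h dark dye loading; Technique: Fluo-4 NW calcium fluorescence; Measure: B-scored fluorescence response ratio; Controls: positive and negative controls per plate.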
PHOSPHO1 block: PHOSPHO1 (human) inhibition | Q8TCT1 | recombinant PHOSPHO1, absorbance phosphatase assay | inhibition, % at 13.3 µM | 290,000 compounds, 1.1% hits; in the data active = inhibition above about 60%
Target sequence (Q8TCT1 whole entry, looked up): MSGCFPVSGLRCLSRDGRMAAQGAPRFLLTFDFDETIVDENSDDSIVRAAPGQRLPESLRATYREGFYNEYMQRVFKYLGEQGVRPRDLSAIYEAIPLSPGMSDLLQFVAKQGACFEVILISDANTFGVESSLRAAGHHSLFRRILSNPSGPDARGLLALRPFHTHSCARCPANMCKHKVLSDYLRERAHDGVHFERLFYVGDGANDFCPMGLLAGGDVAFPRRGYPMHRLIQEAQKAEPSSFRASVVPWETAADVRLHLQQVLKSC
Large screens that a line does not name were inactive.

CC1Cc2ccccc2N1C(=O)CSc1nc2c(c(=O)n(C)c(=O)n2C)n1Cc1ccccc1 (stereo not drawn)	RGS4 act -7.23
COCCN(C(=O)c1ccco1)c1nnc(-c2ccc(OC)c(OC)c2)s1	none
Cc1onc(-c2ccccc2)c1C(=O)Nc1ncc([N+](=O)[O-])s1	MrgX1 antagonist -4.55
OC(CC#CCN1CCCC1)(c1ccccc1)c1ccccc1	none
O=C(Nc1cnn(C23CC4CC(CC(C4)C2)C3)c1)c1cnn2c(C(F)(F)F)cc(-c3ccco3)nc12	RGS4 act -8.5
CC1(C)CC(=O)C2=C(C1)OC(N)=C(C#N)C2C#Cc1ccccc1 (stereo not drawn)	MrgX1 ag 53
COc1ccc(N(CC(=O)NC2CC2)S(=O)(=O)c2ccccc2)cc1	none
CCOC(=O)c1ccc(NS(=O)(=O)c2ccc3[nH]c(=O)[nH]c3c2)cc1	PHOSPHO1 block 63
COc1ccc(NC(=S)NNC(=O)c2ccco2)c(OC)c1	MrgX1 antagonist -5.3
Cc1ccc(NC(=O)COC(=O)/C=C/c2c(C)nn(-c3ccc(F)cc3)c2Cl)cc1F	MrgX1 antagonist -5.4
CC(CSc1nc2ccccc2s1)Cn1c(N2CCCC2)nc2c1c(=O)[nH]c(=O)n2C (stereo not drawn)	none
Clc1nssc1=Nc1ccccc1	PHOSPHO1 block 96.6 (no result: RGS4 act, MrgX1 PAM, MrgX1 antagonist, RGS4 block, MrgX1 ag)
O=C(O)C[C@H](O)C[C@H](O)/C=C/c1c(C2CC2)nc2ccccc2c1-c1ccc(F)cc1	RGS4 act -7 (no result: MrgX1 PAM, MrgX1 antagonist, MrgX1 ag, PHOSPHO1 block)
O=C(Nc1nc(-c2ccc(Cl)s2)cs1)c1cccs1	none
O=C(Nc1ncc([N+](=O)[O-])s1)c1ccc2c(c1)OCO2	none
Cc1cc(O)c2c(c1)C(=O)c1cc(O)cc(O)c1C2=O	none (no result: PHOSPHO1 block)
CSc1ccccc1C(=O)NC1CCCC1	PHOSPHO1 block 70
Cc1ccccc1OC(=O)n1c(=S)oc2cc(Cl)ccc21	PHOSPHO1 block 103
Cc1noc(NS(=O)(=O)c2ccc(NC(=O)c3cc(-c4ccccc4Cl)nc4ccccc34)cc2)c1C	MrgX1 ag 39.4
C=CCc1cccc2cc(C(=O)Nc3ccc(S(=O)(=O)Nc4nnc(CC)s4)cc3)c(=O)oc12	PHOSPHO1 block 84.6
CCC1CCCCN1CCCNC(=O)c1ccc(N2CCCC2=O)cc1 (stereo not drawn)	none
O=C(O)CSc1c(-c2ccccc2)c2cc(Cl)ccc2[nH]c1=O	none
CN1CCN(CC#CCC(O)(c2ccccc2)C2CCCC2)CC1 (stereo not drawn)	RGS4 act -7.5
CC(OCC(O)CN(C)CCOc1ccccc1)c1ccc(Cl)cc1 (stereo not drawn)	none
Cc1ccccc1OCC(=O)Nc1cc(Cl)ccc1Oc1ccccc1	none
Cc1ccccc1C(=O)N1CCN=C1SCc1ccc([N+](=O)[O-])cc1	PHOSPHO1 block 68.5
CCN(CC)c1ccc(S(=O)(=O)N2CCOCC2)cc1NC(=O)CSc1n[nH]c(N)n1	none
CCc1ccc(NC(=O)CN(c2ccccc2)S(=O)(=O)N(C)C)cc1	none
COCCNCC(=O)Nc1nc(C)cs1	none (no result: RGS4 act, MrgX1 PAM, MrgX1 antagonist, RGS4 block, MrgX1 ag)
CCOC(=O)C(Cc1cc(C(C)=O)ccc1OC(C)C)C(=O)OCC	none
Fc1ccccc1CN1CCCCCCC1	none
COC(=O)CSC1=C(C#N)C(c2ccc3c(c2)OCO3)C2=C(CCCC2=O)N1 (stereo not drawn)	PHOSPHO1 block 66
CN(C)CCOC1c2ccccc2CSc2ccccc21 (stereo not drawn)	RGS4 act -8.9 (no result: PHOSPHO1 block)
O=C(c1ccco1)N1CCN(C(=O)C23CC4CC(CC(C4)C2)C3)CC1	none
Cc1nn(CCOc2ccccc2)c(=O)n1-c1ccc(Cl)cc1	MrgX1 PAM 10.8
Cc1cccc2c1N(CCCOc1ccc(C(C)(C)C)cc1)C(=O)C2=O	none
O=C(c1ccco1)N1CCN(C2CC(=O)N(c3ccc(F)c(Cl)c3)C2=O)CC1 (stereo not drawn)	none
COCCN(C(=O)Nc1ccc(OC)cc1)c1nc2ccccc2s1	none (no result: PHOSPHO1 block)
COc1cc(C2C(C#N)=C(C)NC(C)=C2C#N)cc(OC)c1OC	none
CCOC(=O)c1c(NC(=O)CSc2nnc(-c3cccc(C)c3)n2CC)sc(C(C)=O)c1C	RGS4 act -6.96
CCC1=[N+](C)CCn2c(C)ccc21	PHOSPHO1 block 69
O=[N+]([O-])c1ccc(N2CCN(C(=S)Nc3ccccc3)CC2)cc1	MrgX1 PAM 7.46
Cn1/c(=N\NC(=O)c2ccccc2Cl)sc2ccccc21	MrgX1 ag 31
C/C(=N\NC(=O)c1cccc([N+](=O)[O-])c1)c1cccs1	MrgX1 PAM 13.2
Cc1ccc(CN2CC(C(=O)N3CCN(S(=O)(=O)c4cccc(F)c4)CC3)CC2=O)cc1 (stereo not drawn)	none (no result: PHOSPHO1 block)
CCOC(=O)c1c(-c2ccccc2)nnn1-c1nc(OCC)nc(N2CCCCC2)n1	RGS4 act -8.7
Cc1ccc(NC(=O)CSC2=C(C#N)C(c3ccc4c(c3)OCO4)C3=C(CCCC3=O)N2)c(C)c1 (stereo not drawn)	PHOSPHO1 block 72
O=C(O)CCCC(=O)NNC(=O)c1cccc(Br)c1	none
COc1ccc(C[C@H](C)NC[C@@H](O)c2ccc(O)c(NC=O)c2)cc1	MrgX1 PAM 7.7 (no result: PHOSPHO1 block)
CCOC(=O)c1ccc(NC(=O)CN(C)S(=O)(=O)c2ccc(Br)s2)cc1	none
CCOC(=O)COc1nc(-c2ccco2)cc(-c2ccco2)c1C#N	RGS4 act -7.2
O=C(Nc1ccc(Cl)cc1)N1CCN(C(=O)C2CCCO2)CC1 (stereo not drawn)	PHOSPHO1 block 62.8
Cc1ccccc1N1CCN(C2CCCN(C(=O)c3ccccn3)C2)CC1 (stereo not drawn)	none
CCc1cccc2c(C(=O)COC(=O)c3nn(C)c(=O)c4ccccc34)c[nH]c12	RGS4 act -7.33

Assay outcomes as filed in PubChem.
